# Active and inactive are the calls of the source. No cut-off for these calls is given here.
# Tests used:
# HT-22 [1] = assay: Cytotoxicity against mouse HT22 cells; type: cell-based
# Procedure, shortened: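 MTT viability assay in BV2 and HT22 cells, compounds tested without glutamate.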
# BV-2 (Mus musculus) [2] = assay: Antiinflammatory activity in mouse BV2 cells assessed as inhibition of LPS-stimulated NO production at 10 to 100 uM by Griess assay
# BV-2 (Mus musculus) [3] = assay: Cytotoxicity against mouse BV2 cells
# HT-22 [4] = assay: Neuroprotective activity against L-glutamate-induced neurotoxicity in mouse HT22 cells assessed as cell viability at 10 to 100 uM incubated 1 hr prior to L-glutamate-challenge measured after 12 hrs by MTT assay; type: functional, cell-based
# Procedure, shortened: (§1)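 Mouse hippocampal HT22 cells seeded at 3 × 10^4 per well in DMEM, pretreated 1 h with compound in DMSO (0.1% final), then exposed to 5 mM L-glutamate; viability by MTT after further 12 h.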
# HT-22 [5] = assay: Neuroprotective activity against L-glutamate-induced neurotoxicity in mouse HT22 cells assessed as GR activity at 50 uM incubated 1 hr prior to L-glutamate-challenge measured after 12 hrs (reference value: 0.94 +/- 0.19 mU/mg protein); type: functional
# HT-22 [6] = assay: Neuroprotective activity against L-glutamate-induced neurotoxicity in mouse HT22 cells assessed as GSH/GSSG ratio at 50 uM incubated 1 hr prior to L-glutamate-challenge measured after 12 hrs (reference value: 1.105 +/- 0.112); type: functional
# HT-22 [7] = assay: Antioxidant activity in mouse HT22 cells assessed as HO-1 protein expression at 100 uM by Western blotting analysis; type: functional, cell-based; settings: TDE = time-dependent effect
# Procedure, shortened: (§2)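 HT22 cells treated 30 min (kinases) or 12 h (HO-1) at stated concentrations or times; lysed in RIPA with protease and phosphatase inhibitors, 30 μg protein on 10% SDS-PAGE, PVDF transfer, overnight 4 °C primary antibodies (HO-1, ERK/p-ERK, JNK/p-JNK, p38/p-p38, β-actin), ECL detection.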
# HT-22 [8] = assay: Neuroprotective activity against L-glutamate-induced neurotoxicity in mouse HT22 cells assessed as SOD activity at 50 uM incubated 1 hr prior to L-glutamate-challenge measured after 12 hrs by xanthine-xanthine oxidase reaction (reference value: 16.10 +/- 0.54 U/mg protein); type: functional
# HT-22 [9] = assay: Neuroprotective activity against L-glutamate-induced neurotoxicity in mouse HT22 cells assessed as GSH-Px activity at 50 uM incubated 1 hr prior to L-glutamate-challenge measured after 12 hrs (reference value: 0.036 +/- 0.001 mU/mg protein); type: functional
# HT-22 [10] = assay: Neuroprotective activity against L-glutamate-induced neurotoxicity in mouse HT22 cells assessed as GSH/GSSG ratio incubated 1 hr prior to L-glutamate-challenge measured after 12 hrs; type: functional, cell-based
# HT-22 [11] = assay: Neuroprotective activity in mouse HT22 cells assessed as HO-1 protein expression at 100 uM by Western blotting analysis in presence of SP600125; type: functional, cell-based; procedure, shortened: as §2
# HT-22 [12] = assay: Neuroprotective activity against L-glutamate-induced neurotoxicity in mouse HT22 cells assessed as GR activity at 100 uM incubated 1 hr prior to L-glutamate-challenge measured after 12 hrs (reference value: 0.94 +/- 0.19 mU/mg protein); type: functional
# HT-22 [13] = assay: Induction of ERK phosphorylation in mouse HT22 cells at 100 uM after 0.5 to 12 hrs by Western blotting analysis; type: cell-based; procedure, shortened: as §2
# HT-22 [14] = assay: Antioxidant activity in mouse HT22 cells assessed as HO-1 protein expression after 0.5 to 12 hrs by Western blotting analysis; type: functional, cell-based; procedure, shortened: as §2
# HT-22 [15] = assay: Induction of JNK phosphorylation in mouse HT22 cells at 100 uM after 0.5 to 12 hrs by Western blotting analysis; type: cell-based; procedure, shortened: as §2
# HT-22 [16] = assay: Neuroprotective activity against L-glutamate-induced neurotoxicity in mouse HT22 cells assessed as GR activity at 10 uM incubated 1 hr prior to L-glutamate-challenge measured after 12 hrs (reference value: 0.94 +/- 0.19 mU/mg protein); type: functional
# HT-22 [17] = assay: Neuroprotective activity against L-glutamate-induced neurotoxicity in mouse HT22 cells assessed as GSH-Px activity at 100 uM incubated 1 hr prior to L-glutamate-challenge measured after 12 hrs (reference value: 0.036 +/- 0.001 mU/mg protein); type: functional
# HT-22 [18] = assay: Neuroprotective activity against L-glutamate-induced neurotoxicity in mouse HT22 cells assessed as GSH/GSSG ratio at 100 uM incubated 1 hr prior to L-glutamate-challenge measured after 12 hrs (reference value: 1.105 +/- 0.112); type: functional
# HT-22 [19] = assay: Neuroprotective activity against L-glutamate-induced neurotoxicity in mouse HT22 cells assessed as GSH-Px activity at 10 uM incubated 1 hr prior to L-glutamate-challenge measured after 12 hrs (reference value: 0.036 +/- 0.001 mU/mg protein); type: functional
# HT-22 [20] = assay: Neuroprotective activity against L-glutamate-induced neurotoxicity in mouse HT22 cells assessed as cell viability at 100 uM incubated 1 hr prior to L-glutamate-challenge measured after 12 hrs by MTT assay in presence of SnPP; type: functional, cell-based; procedure, shortened: as §1
# HT-22 [21] = assay: Neuroprotective activity against L-glutamate-induced neurotoxicity in mouse HT22 cells assessed as SOD activity at 10 uM incubated 1 hr prior to L-glutamate-challenge measured after 12 hrs by xanthine-xanthine oxidase reaction (reference value: 16.10 +/- 0.54 U/mg protein); type: functional
# HT-22 [22] = assay: Neuroprotective activity against L-glutamate-induced neurotoxicity in mouse HT22 cells assessed as GSH/GSSG ratio at 10 uM incubated 1 hr prior to L-glutamate-challenge measured after 12 hrs (reference value: 1.105 +/- 0.112); type: functional
# [23] = target: MAP kinase p38 (Mus musculus) (UniProt P47811+O08911+Q9WUI1+Q9Z1B7); assay: Induction of p38 phosphorylation in mouse HT22 cells at 100 uM after 0.5 to 12 hrs by Western blotting analysis; type: cell-based; settings: HT-22; procedure, shortened: as §2
# HT-22 [24] = assay: Neuroprotective activity in mouse HT22 cells assessed as HO-1 protein expression at 100 uM by Western blotting analysis in presence of PD98059; type: functional, cell-based; procedure, shortened: as §2
# HT-22 [25] = assay: Neuroprotective activity against L-glutamate-induced neurotoxicity in mouse HT22 cells assessed as SOD activity at 100 uM incubated 1 hr prior to L-glutamate-challenge measured after 12 hrs by xanthine-xanthine oxidase reaction (reference value: 16.10 +/- 0.54 U/mg protein); type: functional
# HT-22 [26] = assay: Neuroprotective activity in mouse HT22 cells assessed as HO-1 protein expression at 100 uM by Western blotting analysis in presence of SB203580; type: functional, cell-based; procedure, shortened: as §2
# HT-22 [27] = assay: Antioxidant activity in mouse HT22 cells assessed as HO-1 protein expression at 100 uM after 6 to 18 hrs by Western blotting analysis; type: functional, cell-based; procedure, shortened: as §2
smiles,measurement,setting,value
COc1c(O)ccc(O[C@@H]2O[C@@H](C)[C@H](O)[C@@H](O)[C@H]2O)c1C(=O)OCc1ccccc1O[C@@H]1O[C@H](CO)[C@@H](O)[C@H](O)[C@H]1O,Activity,HT-22 [1],Toxic
same,Activity,BV-2 (Mus musculus) [2],Active
same,Activity,BV-2 (Mus musculus) [3],Toxic
same,Activity,HT-22 [4],Active
O=C(OCc1ccccc1O[C@@H]1O[C@H](CO)[C@@H](O)[C@H](O)[C@H]1O)c1c(O)cccc1O[C@@H]1O[C@H](CO)[C@@H](O)[C@H](O)[C@H]1O,Activity,HT-22 [1],Toxic
same,Activity,BV-2 (Mus musculus) [2],Active
same,Activity,BV-2 (Mus musculus) [3],Toxic
COc1c(O)ccc(O[C@@H]2O[C@@H](C)[C@H](OC(C)=O)[C@@H](O)[C@H]2O)c1C(=O)OCc1ccccc1O[C@@H]1O[C@H](CO)[C@@H](O)[C@H](O)[C@H]1O,Activity,HT-22 [1],Toxic
same,Activity,HT-22 [5],0.9 mU/mg
same,Ratio,HT-22 [6],2.3
same,Activity,BV-2 (Mus musculus) [2],Active
same,Activity,HT-22 [7],tde
same,Activity,HT-22 [8],29.05 U/mg
same,Activity,BV-2 (Mus musculus) [3],Toxic
same,Activity,HT-22 [9],0.055 mU/mg
same,Activity,HT-22 [10],Dose-dependent effect
same,Activity,HT-22 [11],Active
same,Activity,HT-22 [12],1.14 mU/mg
same,Activity,HT-22 [13],Active
same,Activity,HT-22 [14],Dose-dependent effect
same,Activity,HT-22 [15],inactive
same,Activity,HT-22 [16],0.72 mU/mg
same,Activity,HT-22 [17],0.059 mU/mg
same,Ratio,HT-22 [18],2.824
same,Activity,HT-22 [19],0.056 mU/mg
same,Activity,HT-22 [20],inactive
same,Activity,HT-22 [21],29.78 U/mg
same,Ratio,HT-22 [22],1.594
same,Activity,[23],inactive
same,Activity,HT-22 [24],inactive
same,Activity,HT-22 [25],30.71 U/mg
same,Activity,HT-22 [26],Active
same,Activity,HT-22 [27],Active
same,Activity,HT-22 [4],Active
C[C@@H]1O[C@@H](Oc2ccc(O)c(O)c2C(=O)OCc2ccccc2O[C@@H]2O[C@H](CO)[C@@H](O)[C@H](O)[C@H]2O)[C@H](O)[C@H](O)[C@H]1O,Activity,HT-22 [1],Toxic
same,Activity,BV-2 (Mus musculus) [2],Active
same,Activity,BV-2 (Mus musculus) [3],Toxic
COc1c(O)ccc(O[C@@H]2O[C@@H](C)[C@H](O)[C@@H](O)[C@H]2O)c1C(=O)OCc1ccccc1O[C@@H]1O[C@@H](C)[C@H](O)[C@@H](O)[C@H]1O,Activity,HT-22 [1],Toxic
same,Activity,BV-2 (Mus musculus) [2],Active
same,Activity,BV-2 (Mus musculus) [3],Toxic
same,Activity,HT-22 [4],Active
COc1ccc(O[C@@H]2O[C@@H](C)[C@H](O)[C@@H](O)[C@H]2O)c(C(=O)OCc2ccccc2O[C@@H]2O[C@H](CO)[C@@H](O)[C@H](O)[C@H]2O)c1O,Activity,HT-22 [1],Toxic
same,Activity,BV-2 (Mus musculus) [2],Active
same,Activity,BV-2 (Mus musculus) [3],Toxic
same,Activity,HT-22 [4],Active

# — ChEMBL document CHEMBL3091281, “Neuroprotective benzyl benzoate glycosides from Disporum viridescens roots in HT22 hippocampal neuronal cells” (J Nat Prod, 2013)
